Experimental data as given in ChEMBL document CHEMBL1152401, “Synthesis of novel macrolide derivatives with imidazo[4,5-b]pyridinyl sulfur contained alkyl side chains and their antibacterial activity” (Bioorg Med Chem Lett, 2009).
Active and inactive are the calls of the source. The rule behind the calls is not given here.

What was measured:
Assay type in all cases: functional, organism-based
[1] = system: Streptococcus pneumoniae; test: Antimicrobial activity against erythromycin-resistant Streptococcus pneumoniae 07Z001 by broth microdilution method
Procedure, shortened: (§1)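 MIC by broth microdilution as recommended by NCCLS. Strains are constitutively erythromycin-resistant clinical isolates supplied by the Ministry of Health National Antimicrobial Resistance Investigation Net (MOHNARIN, China).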

[2] = system: Streptococcus pyogenes; test: Antimicrobial activity against erythromycin-susceptible Streptococcus pyogenes 07U084 by broth microdilution method
Procedure, shortened: (§2)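 MIC by broth microdilution following NCCLS recommendations. Strains used as erythromycin-susceptible clinical or reference isolates: S. pneumoniae ATCC 49619 and 07H252, S. pyogenes 07U084 and 07U086. Resistant comparison strains came from MOHNARIN, China. Value reported as minimum inhibitory concentration.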

[3] = system: Streptococcus pyogenes; test: Antimicrobial activity against erythromycin-susceptible Streptococcus pyogenes 07U086 by broth microdilution method; procedure, shortened: as §2
[4] = system: Streptococcus pyogenes; test: Antimicrobial activity against erythromycin-resistant Streptococcus pyogenes 07Z016 by broth microdilution method; procedure, shortened: as §1
[5] = system: Streptococcus pneumoniae; test: Antimicrobial activity against erythromycin-susceptible Streptococcus pneumoniae 07H252 by broth microdilution method; procedure, shortened: as §2
[6] = system: Streptococcus pneumoniae; test: Antimicrobial activity against erythromycin-susceptible Streptococcus pneumoniae ATCC 49619 by broth microdilution method; procedure, shortened: as §2
[7] = system: Streptococcus pneumoniae; test: Antimicrobial activity against erythromycin-resistant Streptococcus pneumoniae 05Z006 by broth microdilution method; procedure, shortened: as §1
[8] = system: Streptococcus pyogenes; test: Antimicrobial activity against erythromycin-resistant Streptococcus pyogenes 07Z011 by broth microdilution method; procedure, shortened: as §1
[9] = system: Streptococcus pyogenes; test: Antimicrobial activity against erythromycin-resistant Streptococcus pyogenes 07Z014 by broth microdilution method; procedure, shortened: as §1

| Compound | Activity [1] | Activity [2] | Activity [3] | Activity [4] | Activity [5] | Activity [6] | Activity [7] | Activity [8] | Activity [9] |
| --- | --- | --- | --- | --- | --- | --- | --- | --- | --- |
| CC[C@H]1OC(=O)[C@H](C)[C@@H](OC(=O)Cc2cccnc2)[C@H](C)[C@@H](O[C@@H]2O[C@H](C)C[C@H](N(C)C)[C@H]2O)[C@@](C)(OC)C[C@@H](C)C(=O)[C@H](C)[C@H]2N(CCCSc3nc4ccc(OC)nc4[nH]3)C(=O)O[C@]12C | Active | Active | Active | Active | Active | Active | Active | Active | Active |
| CC[C@H]1OC(=O)[C@H](C)[C@@H](O[C@H]2C[C@@](C)(OC)[C@@H](O)[C@H](C)O2)[C@H](C)[C@@H](O[C@@H]2O[C@H](C)C[C@H](N(C)C)[C@H]2O)[C@](C)(OC)C[C@@H](C)C(=O)[C@H](C)[C@@H](O)[C@]1(C)O | inactive | Active | Active | inactive | Active | Active | inactive | inactive | inactive |
| CC[C@H]1OC(=O)[C@H](C)[C@@H](OC(=O)Cc2ccc3c(c2)OCO3)[C@H](C)[C@@H](O[C@@H]2O[C@H](C)C[C@H](N(C)C)[C@H]2O)[C@@](C)(OC)C[C@@H](C)C(=O)[C@H](C)[C@H]2N(CCCSc3nc4ccc(OC)nc4[nH]3)C(=O)O[C@]12C | Active | Active | Active | Active | Active | Active | Active | Active | Active |
| CC[C@H]1OC(=O)[C@H](C)[C@@H](OC(=O)Cc2cccnc2)[C@H](C)[C@@H](O[C@@H]2O[C@H](C)C[C@H](N(C)C)[C@H]2O)[C@@](C)(OC)C[C@@H](C)C(=O)[C@H](C)[C@H]2N(CCCCSc3nc4ccc(OC)nc4[nH]3)C(=O)O[C@]12C | Active | Active | Active | Active | Active | Active | Active | Active | Active |
| CC[C@H]1OC(=O)[C@H](C)C(=O)[C@H](C)[C@@H](O[C@@H]2O[C@H](C)C[C@H](N(C)C)[C@H]2O)[C@](C)(OC)C[C@@H](C)C(=O)[C@H](C)[C@H]2N(CCCCn3cnc(-c4cccnc4)c3)C(=O)O[C@]12C | Active | Active | Active | Active | Active | Active | Active | Active | Active |
| CC[C@H]1OC(=O)[C@H](C)[C@@H](O[C@H]2C[C@@](C)(OC)[C@@H](O)[C@H](C)O2)[C@H](C)[C@@H](O[C@@H]2O[C@H](C)C[C@H](N(C)C)[C@H]2O)[C@](C)(O)C[C@@H](C)CN(C)[C@H](C)[C@@H](O)[C@]1(C)O | inactive | Active | Active | inactive | Active | Active | inactive | inactive | inactive |
| CC[C@H]1OC(=O)[C@H](C)C(=O)[C@H](C)[C@@H](O[C@@H]2O[C@H](C)C[C@H](N(C)C)[C@H]2O)[C@@](C)(OC)C[C@@H](C)C(=O)[C@H](C)[C@H]2N(CCCSc3nc4ccc(OC)nc4[nH]3)C(=O)O[C@]12C | Active | Active | Active | Active | Active | Active | Active | Active | Active |
| CC[C@H]1OC(=O)[C@H](C)[C@@H](OC(=O)Cc2ccc3c(c2)OCO3)[C@H](C)[C@@H](O[C@@H]2O[C@H](C)C[C@H](N(C)C)[C@H]2O)[C@@](C)(OC)C[C@@H](C)C(=O)[C@H](C)[C@H]2N(CCCCSc3nc4ccc(OC)nc4[nH]3)C(=O)O[C@]12C | Active | Active | Active | Active | Active | Active | Active | Active | Active |
